Experiment [1] has as its system Staphylococcus aureus. The experiment can be described thus: Antimicrobial activity against methicillin-resistant Staphylococcus aureus L32 clinical isolate by CLIS method. The experiment is classed as functional. The method, boiled down:
(§1)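 MIC and MBC determined against biofilm-forming strains: MSSA ATCC 35556, E. faecalis ATCC 29212, and two clinical biofilm-forming MRSA isolates (L32, L44) obtained from patient blood samples.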

Experiment [2] concerns Staphylococcus aureus. The experiment can be described thus: Antimicrobial activity against methicillin-resistant Staphylococcus aureus L44 clinical isolate by CLIS method. The experiment is classed as functional. Summed up: as §1
A further experiment concerns HCT-116. The experiment can be described thus: Cytotoxicity against human HCT116 cells. Format: functional, cell-based.
For experiment [3], the system named is Enterococcus faecalis. Put plainly: Antimicrobial activity against Enterococcus faecalis ATCC 29212 by CLIS method.
In experiment [4] the test system is Staphylococcus aureus. The experiment can be described thus: Antimicrobial activity against methicillin-susceptible Staphylococcus aureus ATCC 35556 by CLIS method.
In experiment [5] the test system is Staphylococcus aureus. The experiment can be described thus: Antimicrobial activity against methicillin-resistant Staphylococcus aureus L32 clinical isolate assessed as reduction in bacterial load at 2 X MIC over 24 hrs by time-kill assay. The experiment is classed as functional. The method, boiled down:
(§2)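 Time-kill assay at 2× and 4× MIC over 24 h. Starting inoculum 5 × 10⁵ CFU/mL. Read-out is the mean change in bacterial density (log₁₀ CFU/mL) from the starting inoculum at 24 h, compared with a growth control.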

The test system of experiment [6] is Staphylococcus aureus. Put plainly: Antimicrobial activity against methicillin-resistant Staphylococcus aureus L44 clinical isolate assessed as reduction in bacterial load at 2 X MIC over 24 hrs by time-kill assay. Format: functional. The method, boiled down: as §2
In experiment [7] the test system is Staphylococcus aureus. Put plainly: Antimicrobial activity against methicillin-resistant Staphylococcus aureus L32 clinical isolate assessed as reduction in bacterial load at 4 fold MIC over 24 hrs by time-kill assay. The experiment is classed as functional. The method, boiled down: as §2
The test system of experiment [8] is Staphylococcus aureus. The experiment can be described thus: Antimicrobial activity against methicillin-resistant Staphylococcus aureus L44 clinical isolate assessed as reduction in bacterial load at 4 fold MIC over 24 hrs by time-kill assay. Format: functional. The method, boiled down: as §2
Experiment [9] deals with Staphylococcus aureus. The experiment can be described thus: Inhibition of methicillin-susceptible Staphylococcus aureus ATCC […] biofilm formation assessed as concentration required to eradicate growth after 24 hrs. Format: functional. The method, boiled down: (§3)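 Modified Calgary pin-lid biofilm device, testing sessile bacteria seeded from an established biofilm. MBIC is the concentration giving no visible growth after 24 h incubation of preformed biofilm with antibiotic. MBEC is the minimal concentration that eradicates CFU/mL growth from the biofilm.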

The test system of experiment [10] is Staphylococcus aureus. Put plainly: Inhibition of Staphylococcus aureus ATCC 35556 biofilm formation at MIC.
Experiment [11] deals with Enterococcus faecalis. The experiment can be described thus: Inhibition of Enterococcus faecalis ATCC 29212 biofilm formation at MIC.
Experiment [12] concerns Enterococcus faecalis. Put plainly: Inhibition of Enterococcus faecalis ATCC 29212 biofilm formation assessed as visible growth after 24 hrs.
Experiment [13] relates to Staphylococcus aureus. The experiment can be described thus: Inhibition of methicillin-susceptible Staphylococcus aureus ATCC 35556 biofilm formation assessed as visible growth after 24 hrs.
Experiment [14] has as its system Enterococcus faecalis. The experiment can be described thus: Inhibition of Enterococcus faecalis ATCC 29212 biofilm formation assessed as concentration required to eradicate growth after 24 hrs.
In experiment [15] the test system is Enterococcus faecalis. The experiment can be described thus: Antimicrobial activity against Enterococcus faecalis ATCC 29212 assessed as reduction in bacterial load at 2 X MIC over 24 hrs by time-kill assay.
Experiment [16] relates to Enterococcus faecalis. Put plainly: Antimicrobial activity against Enterococcus faecalis ATCC 29212 assessed as reduction in bacterial load at 4 fold MIC over 24 hrs by time-kill assay.
For experiment [17], the system named is Staphylococcus aureus. The experiment can be described thus: Antimicrobial activity against methicillin-susceptible Staphylococcus aureus ATCC 35556 assessed as reduction in bacterial load at 2 X MIC over 24 hrs by time-kill assay.
Experiment [18] relates to Staphylococcus aureus. Put plainly: Antimicrobial activity against methicillin-susceptible Staphylococcus aureus ATCC 35556 assessed as reduction in bacterial load at 4 fold MIC over 24 hrs by time-kill assay.
Experiment [19] relates to Staphylococcus aureus. The experiment can be described thus: Inhibition of methicillin-resistant Staphylococcus aureus L32 clinical isolate biofilm formation assessed as visible growth after 24 hrs. The experiment is classed as functional. The method, boiled down: as §3
Experiment [20] deals with Staphylococcus aureus. The experiment can be described thus: Inhibition of methicillin-resistant Staphylococcus aureus L32 clinical isolate biofilm formation assessed as concentration required to eradicate growth after 24 hrs. The experiment is classed as functional, isolateL32. The method, boiled down: as §3
Experiment [21] deals with Staphylococcus aureus. The experiment can be described thus: Inhibition of methicillin-resistant Staphylococcus aureus L44 clinical isolate biofilm formation assessed as visible growth after 24 hrs. Format: functional. Summed up: as §3
The subject of experiment [22] is Staphylococcus aureus. Put plainly: Inhibition of methicillin-resistant Staphylococcus aureus L44 clinical isolate biofilm formation assessed as concentration required to eradicate growth after 24 hrs. The experiment is classed as functional. The method, boiled down: as §3
The test system of experiment [23] is Staphylococcus aureus. Put plainly: Inhibition of methicillin-susceptible Staphylococcus aureus ATCC 35556 biofilm formation assessed as concentration required to eradicate growth after 24 hrs.

Values after ≈ are worked out from the molar mass of the structure shown. Active and inactive are the calls of the source. The rule behind the calls is not given here.

As for `CS[C@@H](SC[C@@H](C(=O)N(C)[C@H](C(=O)O)C(C)C)N(C)C(=O)[C@H](C)NC(=O)[C@@H](CO)NC(=O)c1cnc2ccccc2n1)[C@@H](C(=O)N(C)[C@H](C(=O)O)C(C)C)N(C)C(=O)[C@H](C)NC(=O)[C@@H](CO)NC(=O)c1cnc2ccccc2n1` [ECHINOSERINE], the MBC against Staphylococcus aureus [1], against Staphylococcus aureus [2], in the experiment with Enterococcus faecalis [3] and in the experiment on Staphylococcus aureus [4] was more than 14 µM in each case. For the same compound, the minimum inhibitory concentration (MIC) in the experiment with Staphylococcus aureus [1], in the experiment on Staphylococcus aureus [2], against Enterococcus faecalis [3] and against Staphylococcus aureus [4] was more than 14 µM in each case. Also, 13.4 µM corresponded to half-maximal inhibition in the experiment with HCT-116 (IC50).

For `CS[C@H]1SC[C@H](N(C)C(=O)[C@H](C)NC(=O)[C@@H](CO)NC(=O)c2cnc3ccccc3n2)C(=O)N(C)[C@@H](C(C)C)C(=O)OC[C@@H](NC(=O)c2cnc3ccccc3n2)C(=O)N[C@@H](C)C(=O)N(C)[C@@H]1C(=O)N(C)[C@H](C(=O)O)C(C)C` [DEPSIECHINOSERINE], the minimum bactericidal concentration (MBC) in the experiment on Staphylococcus aureus [1], in the experiment with Staphylococcus aureus [2], with Enterococcus faecalis [3] and in the experiment with Staphylococcus aureus [4] was more than 14 µM throughout. The minimum inhibitory concentration (MIC) is more than 14 µM with Staphylococcus aureus [1], more than 14 µM in the experiment on Staphylococcus aureus [2], 14 µM (≈ 15.7 µg/mL) against Enterococcus faecalis [3] and more than 14 µM in the experiment on Staphylococcus aureus [4]. The same compound came in with an IC50 in the experiment on HCT-116 of 4.6 µM.

As to `CS[C@@H]1[C@H]2C(=O)N(C)[C@@H](C(C)C)C(=O)OC[C@@H](NC(=O)c3cnc4ccccc4n3)C(=O)N[C@@H](C)C(=O)N(C)[C@@H](C[S+]1[O-])C(=O)N(C)[C@@H](C(C)C)C(=O)OC[C@@H](NC(=O)c1cnc3ccccc3n1)C(=O)N[C@@H](C)C(=O)N2C` (stereo partly drawn), the minimal bactericidal concentration (MBC) was 7.17 µM (≈ 8.01 µg/mL) against Staphylococcus aureus [1], 7.17 µM (≈ 8.01 µg/mL) with Staphylococcus aureus [2], more than 14 µM in the experiment on Enterococcus faecalis [3] and 3.58 µM (≈ 4 µg/mL) against Staphylococcus aureus [4]. In addition, the minimal inhibitory concentration (MIC) worked out at 1.79 µM (≈ 2 µg/mL) against Staphylococcus aureus [1], 1.79 µM (≈ 2 µg/mL) with Staphylococcus aureus [2], 0.22 µM (≈ 0.246 µg/mL) against Enterococcus faecalis [3] and 0.9 µM (≈ 1.01 µg/mL) in the experiment on Staphylococcus aureus [4]. The compound further displayed a half-maximal inhibitory concentration (IC50) with HCT-116 of 0.4 µM. In addition, the log10CFU/ml with Staphylococcus aureus [5] was -1.35; with Staphylococcus aureus [6], -1.09; in the experiment on Staphylococcus aureus [7], -2.15; in the experiment with Staphylococcus aureus [8] it was -2.24; with Enterococcus faecalis [15] it was 0.69; with Enterococcus faecalis [16], -1.04. Moreover, the log10CFU/ml in the experiment on Staphylococcus aureus [17] is on record as -3.39; with Staphylococcus aureus [18], -3.24. For the same compound, the MBEC in the experiment on Staphylococcus aureus [9], with Enterococcus faecalis [12] and in the experiment on Enterococcus faecalis [14] was more than 4 µM throughout. Also, the result with Staphylococcus aureus [10] and in the experiment on Enterococcus faecalis [11] was Active. Further, the MBIC in the experiment on Staphylococcus aureus [13] is 3.6 µM.

On to `CS[C@H]1SC[C@H]2C(=O)N(C)[C@@H](C(C)C)C(=O)OC[C@@H](NC(=O)c3cnc4ccccc4n3)C(=O)N[C@@H](C)C(=O)N(C)[C@@H]1C(=O)N(C)[C@@H](C(C)C)C(=O)OC[C@@H](NC(=O)c1cnc3ccccc3n1)C(=O)N[C@@H](C)C(=O)N2C` [ECHINOMYCIN], for which the minimal bactericidal concentration (MBC) is 0.91 µM (≈ 1 µg/mL) against Staphylococcus aureus [1], 0.45 µM (≈ 0.496 µg/mL) in the experiment on Staphylococcus aureus [2], 0.11 µM (≈ 0.121 µg/mL) against Enterococcus faecalis [3] and 0.45 µM (≈ 0.496 µg/mL) with Staphylococcus aureus [4]. Further, the minimal inhibitory concentration (MIC) in the experiment with Staphylococcus aureus [1] was 0.03 µM (≈ 0.033 µg/mL); in the experiment with Staphylococcus aureus [2] it was 0.03 µM (≈ 0.033 µg/mL); in the experiment on Enterococcus faecalis [3] it was 0.01 µM (≈ 0.011 µg/mL); against Staphylococcus aureus [4] it was 0.01 µM (≈ 0.011 µg/mL). This compound returned an IC50 in the experiment on HCT-116 of less than 0.003 µM. In addition, the log10CFU/ml is recorded as 0.61 with Staphylococcus aureus [5]; 0.423 in the experiment on Staphylococcus aureus [6]; -2.39 with Staphylococcus aureus [7]; -1.23 in the experiment on Staphylococcus aureus [8]; 0.04 with Enterococcus faecalis [15]; -1.42 in the experiment with Enterococcus faecalis [16]. Moreover, the values for the log10CFU/ml with Staphylococcus aureus [17] and in the experiment with Staphylococcus aureus [18] were -1.54 and -1.79, respectively. For the same compound, the MBIC in the experiment on Staphylococcus aureus [19] was more than 4 µM; in the experiment on Staphylococcus aureus [20], more than 4 µM; with Staphylococcus aureus [21], more than 4 µM; in the experiment on Staphylococcus aureus [22] it was more than 4 µM; with Enterococcus faecalis [12] it was 0.22 µM; with Staphylococcus aureus [13], 0.03 µM. In addition, the MBIC with Enterococcus faecalis [14] turned out to be 0.22 µM. Moreover, the outcome in the experiment with Staphylococcus aureus [10] and in the experiment on Enterococcus faecalis [11] was Active. The MBEC with Staphylococcus aureus [23] was 0.22 µM.

(Values after ChEMBL document CHEMBL1153900, “Structure-activity studies of echinomycin antibiotics against drug-resistant and biofilm-forming Staphylococcus aureus and Enterococcus faecalis” (Bioorg Med Chem Lett, 2009).)
